Test results as given in the M2OR odorant receptor database.

Assays:
Conditions in all cases: stereoisomer not certain
OR10G2 (Homo sapiens) = molecular target: T1, OR10G2 (Homo sapiens) (UniProt Q8NGC3)
T1 sequence (whole entry): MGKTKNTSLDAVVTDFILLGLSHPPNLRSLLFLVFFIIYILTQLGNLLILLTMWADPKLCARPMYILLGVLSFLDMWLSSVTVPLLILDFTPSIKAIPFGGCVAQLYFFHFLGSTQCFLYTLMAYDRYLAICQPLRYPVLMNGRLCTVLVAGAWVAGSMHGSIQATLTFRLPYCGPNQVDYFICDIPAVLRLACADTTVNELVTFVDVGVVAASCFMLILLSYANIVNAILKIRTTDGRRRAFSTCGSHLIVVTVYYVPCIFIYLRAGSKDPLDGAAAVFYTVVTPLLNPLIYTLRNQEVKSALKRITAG
Summary of the method: (§1)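 Each entry records the cell line, G-protein, co-transfected protein and tags used. Methods varied with the source, often transient luciferase assays in mammalian cell lines. A receptor–molecule pair is called responsive (active) if the original authors judged its signal statistically different from baseline and non-responsive (inactive) otherwise.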

OR10G3 (Homo sapiens) = molecular target: T2, OR10G3 (Homo sapiens) (UniProt Q8NGC4)
T2 sequence (whole entry): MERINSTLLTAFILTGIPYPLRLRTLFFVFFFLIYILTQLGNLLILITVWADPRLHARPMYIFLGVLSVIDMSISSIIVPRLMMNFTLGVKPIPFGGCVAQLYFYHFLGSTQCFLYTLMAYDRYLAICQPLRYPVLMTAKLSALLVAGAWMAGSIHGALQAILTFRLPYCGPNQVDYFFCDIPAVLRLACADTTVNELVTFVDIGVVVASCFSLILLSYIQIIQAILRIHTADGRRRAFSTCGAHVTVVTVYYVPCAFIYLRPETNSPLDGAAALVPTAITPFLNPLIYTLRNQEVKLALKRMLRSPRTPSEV
Summary of the method: as §1

OR10G4 (Homo sapiens) = molecular target: T3, OR10G4 (Homo sapiens) (UniProt Q8NGN3)
T3 sequence (whole entry): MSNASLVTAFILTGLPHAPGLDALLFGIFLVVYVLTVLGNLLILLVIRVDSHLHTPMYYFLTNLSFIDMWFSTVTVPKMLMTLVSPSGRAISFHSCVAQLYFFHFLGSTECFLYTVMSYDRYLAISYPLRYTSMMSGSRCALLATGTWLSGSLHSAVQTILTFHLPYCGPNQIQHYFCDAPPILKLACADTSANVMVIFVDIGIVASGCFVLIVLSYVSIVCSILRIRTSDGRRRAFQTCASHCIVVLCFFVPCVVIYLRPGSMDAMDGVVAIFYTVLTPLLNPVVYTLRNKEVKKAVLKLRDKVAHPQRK
Summary of the method: as §1

OR10G6 (Homo sapiens) = molecular target: T4, OR10G6 (Homo sapiens) (UniProt Q8NH81)
T4 sequence (whole entry): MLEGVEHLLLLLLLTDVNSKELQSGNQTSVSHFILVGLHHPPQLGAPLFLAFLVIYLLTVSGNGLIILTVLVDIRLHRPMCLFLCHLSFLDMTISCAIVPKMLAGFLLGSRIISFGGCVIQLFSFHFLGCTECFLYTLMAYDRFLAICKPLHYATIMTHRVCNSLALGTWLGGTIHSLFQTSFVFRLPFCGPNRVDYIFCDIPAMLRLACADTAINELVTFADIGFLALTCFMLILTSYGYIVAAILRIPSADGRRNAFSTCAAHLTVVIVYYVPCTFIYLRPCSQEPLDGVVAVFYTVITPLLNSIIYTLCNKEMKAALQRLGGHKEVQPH
Summary of the method: as §1

OR10G7 (Homo sapiens) = molecular target: T5, OR10G7 (Homo sapiens) (UniProt Q8NGN6)
T5 sequence (whole entry): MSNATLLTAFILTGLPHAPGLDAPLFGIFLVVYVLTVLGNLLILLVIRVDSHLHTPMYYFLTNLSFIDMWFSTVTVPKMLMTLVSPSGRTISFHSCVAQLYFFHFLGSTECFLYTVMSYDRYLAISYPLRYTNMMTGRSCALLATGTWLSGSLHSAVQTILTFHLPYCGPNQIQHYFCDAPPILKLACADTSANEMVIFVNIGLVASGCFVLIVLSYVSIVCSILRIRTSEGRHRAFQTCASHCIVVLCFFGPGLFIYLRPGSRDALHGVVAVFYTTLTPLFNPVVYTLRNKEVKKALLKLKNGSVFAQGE
Summary of the method: as §1

OR10G8 (Homo sapiens) = molecular target: T6, OR10G8 (Homo sapiens) (UniProt Q8NGN5)
T6 sequence (whole entry): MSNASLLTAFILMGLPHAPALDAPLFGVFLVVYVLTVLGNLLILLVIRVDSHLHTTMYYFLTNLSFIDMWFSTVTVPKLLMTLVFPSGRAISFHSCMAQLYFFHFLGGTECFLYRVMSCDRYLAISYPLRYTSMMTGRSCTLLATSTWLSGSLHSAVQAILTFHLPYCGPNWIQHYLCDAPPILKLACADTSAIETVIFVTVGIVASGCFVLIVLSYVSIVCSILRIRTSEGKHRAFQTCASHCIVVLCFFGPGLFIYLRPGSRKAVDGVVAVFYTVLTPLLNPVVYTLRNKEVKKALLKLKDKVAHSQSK
Summary of the method: as §1

OR10G9 (Homo sapiens) = molecular target: T7, OR10G9 (Homo sapiens) (UniProt Q8NGN4)
T7 sequence (whole entry): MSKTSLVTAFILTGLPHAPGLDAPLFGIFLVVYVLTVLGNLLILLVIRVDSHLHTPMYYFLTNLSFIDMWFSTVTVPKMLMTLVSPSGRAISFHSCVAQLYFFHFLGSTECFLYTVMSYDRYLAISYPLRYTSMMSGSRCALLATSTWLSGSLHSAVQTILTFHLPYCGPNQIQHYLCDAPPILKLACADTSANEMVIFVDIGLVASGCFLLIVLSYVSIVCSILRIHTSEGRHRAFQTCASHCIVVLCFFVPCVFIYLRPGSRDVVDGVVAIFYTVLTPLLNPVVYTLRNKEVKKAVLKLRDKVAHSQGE
Summary of the method: as §1

OR10H1 (Homo sapiens) = molecular target: T8, OR10H1 (Homo sapiens) (UniProt Q9Y4A9)
T8 sequence (whole entry): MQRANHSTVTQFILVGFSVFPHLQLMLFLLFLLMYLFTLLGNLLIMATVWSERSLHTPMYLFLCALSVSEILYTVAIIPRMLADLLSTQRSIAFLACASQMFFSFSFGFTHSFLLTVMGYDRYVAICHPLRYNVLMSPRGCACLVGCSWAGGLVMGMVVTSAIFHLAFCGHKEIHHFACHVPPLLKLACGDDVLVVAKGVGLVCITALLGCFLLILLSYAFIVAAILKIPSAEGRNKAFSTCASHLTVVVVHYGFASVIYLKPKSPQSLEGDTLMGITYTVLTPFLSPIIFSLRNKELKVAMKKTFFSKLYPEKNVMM
Summary of the method: as §1

OR10H2 (Homo sapiens) = molecular target: T9, OR10H2 (Homo sapiens) (UniProt O60403)
T9 sequence (whole entry): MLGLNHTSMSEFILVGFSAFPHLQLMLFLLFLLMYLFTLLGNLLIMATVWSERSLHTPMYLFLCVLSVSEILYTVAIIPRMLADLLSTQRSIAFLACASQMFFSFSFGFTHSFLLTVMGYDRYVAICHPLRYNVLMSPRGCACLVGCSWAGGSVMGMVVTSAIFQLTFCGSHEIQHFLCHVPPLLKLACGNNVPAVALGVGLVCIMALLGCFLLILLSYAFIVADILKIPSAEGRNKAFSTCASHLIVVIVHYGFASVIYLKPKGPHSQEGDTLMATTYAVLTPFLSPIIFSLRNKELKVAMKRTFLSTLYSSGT
Summary of the method: as §1

OR10H3 (Homo sapiens) = molecular target: T10, OR10H3 (Homo sapiens) (UniProt O60404)
T10 sequence (whole entry): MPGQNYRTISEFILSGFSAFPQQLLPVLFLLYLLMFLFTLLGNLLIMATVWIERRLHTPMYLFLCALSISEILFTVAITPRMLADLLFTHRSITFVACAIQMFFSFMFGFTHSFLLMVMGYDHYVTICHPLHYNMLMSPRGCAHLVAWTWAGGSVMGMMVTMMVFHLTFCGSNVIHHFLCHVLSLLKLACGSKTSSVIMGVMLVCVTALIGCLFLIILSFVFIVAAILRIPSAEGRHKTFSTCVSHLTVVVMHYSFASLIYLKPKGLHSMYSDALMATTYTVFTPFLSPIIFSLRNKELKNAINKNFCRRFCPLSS
Summary of the method: as §1

OR10H4 (Homo sapiens) = molecular target: T11, OR10H4 (Homo sapiens) (UniProt Q8NGA5)
T11 sequence (whole entry): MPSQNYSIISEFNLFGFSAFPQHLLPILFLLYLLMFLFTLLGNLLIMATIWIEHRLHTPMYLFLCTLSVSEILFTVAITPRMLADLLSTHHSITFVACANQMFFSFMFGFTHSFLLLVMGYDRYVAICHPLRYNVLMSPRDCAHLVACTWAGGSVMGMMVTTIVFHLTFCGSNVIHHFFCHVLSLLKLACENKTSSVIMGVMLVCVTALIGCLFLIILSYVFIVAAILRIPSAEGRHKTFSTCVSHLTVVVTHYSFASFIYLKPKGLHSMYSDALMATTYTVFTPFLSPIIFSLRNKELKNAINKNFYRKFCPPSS
Summary of the method: as §1

OR10H5 (Homo sapiens) = molecular target: T12, OR10H5 (Homo sapiens) (UniProt Q8NGA6)
T12 sequence (whole entry): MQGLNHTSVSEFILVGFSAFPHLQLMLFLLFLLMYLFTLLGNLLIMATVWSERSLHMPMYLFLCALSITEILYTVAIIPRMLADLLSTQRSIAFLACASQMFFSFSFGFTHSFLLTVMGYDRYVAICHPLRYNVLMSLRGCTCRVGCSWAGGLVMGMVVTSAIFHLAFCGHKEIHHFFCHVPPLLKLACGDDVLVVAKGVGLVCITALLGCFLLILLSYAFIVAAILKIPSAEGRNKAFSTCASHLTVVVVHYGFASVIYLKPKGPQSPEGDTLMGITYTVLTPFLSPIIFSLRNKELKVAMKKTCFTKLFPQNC
Summary of the method: as §1

OR10J1 (Homo sapiens) = molecular target: T13, OR10J1 (Homo sapiens) (UniProt P30954)
T13 sequence (whole entry): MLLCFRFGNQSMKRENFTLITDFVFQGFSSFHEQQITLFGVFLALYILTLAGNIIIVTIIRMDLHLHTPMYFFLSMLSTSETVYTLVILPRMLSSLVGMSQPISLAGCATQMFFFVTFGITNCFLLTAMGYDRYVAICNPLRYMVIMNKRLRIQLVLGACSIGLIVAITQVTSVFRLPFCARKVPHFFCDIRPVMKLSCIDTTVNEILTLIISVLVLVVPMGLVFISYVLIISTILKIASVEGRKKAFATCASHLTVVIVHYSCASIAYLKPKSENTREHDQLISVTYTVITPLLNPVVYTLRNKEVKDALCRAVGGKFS
Summary of the method: as §1

OR10J3 (Homo sapiens) = molecular target: T14, OR10J3 (Homo sapiens) (UniProt Q5JRS4)
T14 sequence (whole entry): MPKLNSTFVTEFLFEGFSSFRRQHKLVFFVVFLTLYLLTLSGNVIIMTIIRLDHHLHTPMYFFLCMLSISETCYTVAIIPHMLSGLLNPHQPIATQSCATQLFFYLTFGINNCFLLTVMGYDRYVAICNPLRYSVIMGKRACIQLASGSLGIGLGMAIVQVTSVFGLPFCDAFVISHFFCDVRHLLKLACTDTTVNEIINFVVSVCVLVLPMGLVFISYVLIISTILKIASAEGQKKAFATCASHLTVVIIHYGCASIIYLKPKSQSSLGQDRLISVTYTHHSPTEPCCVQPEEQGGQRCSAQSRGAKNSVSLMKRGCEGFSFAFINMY
Summary of the method: as §1

OR10J5 (Homo sapiens) = molecular target: T15, OR10J5 (Homo sapiens) (UniProt Q8NHC4)
T15 sequence (whole entry): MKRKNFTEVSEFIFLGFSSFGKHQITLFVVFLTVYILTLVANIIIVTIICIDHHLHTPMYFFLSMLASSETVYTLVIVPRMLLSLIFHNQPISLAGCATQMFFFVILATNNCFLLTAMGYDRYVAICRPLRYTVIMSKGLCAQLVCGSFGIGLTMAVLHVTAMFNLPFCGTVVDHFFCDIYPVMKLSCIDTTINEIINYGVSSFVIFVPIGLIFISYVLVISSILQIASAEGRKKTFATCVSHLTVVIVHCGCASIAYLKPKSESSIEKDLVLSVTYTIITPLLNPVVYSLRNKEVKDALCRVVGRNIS
Summary of the method: as §1

OR10K1 (Homo sapiens) = molecular target: T16, OR10K1 (Homo sapiens) (UniProt Q8NGX5)
T16 sequence (whole entry): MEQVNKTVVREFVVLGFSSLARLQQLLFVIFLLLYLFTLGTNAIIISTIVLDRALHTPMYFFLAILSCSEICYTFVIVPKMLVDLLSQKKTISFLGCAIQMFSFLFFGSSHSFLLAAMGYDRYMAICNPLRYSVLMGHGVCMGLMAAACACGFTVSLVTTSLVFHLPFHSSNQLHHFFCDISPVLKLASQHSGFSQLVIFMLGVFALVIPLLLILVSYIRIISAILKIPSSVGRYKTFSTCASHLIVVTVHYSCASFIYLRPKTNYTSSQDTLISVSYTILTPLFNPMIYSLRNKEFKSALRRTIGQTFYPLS
Summary of the method: as §1

OR10P1 (Homo sapiens) = molecular target: T17, OR10P1 (Homo sapiens) (UniProt Q8NGE3)
T17 sequence (whole entry): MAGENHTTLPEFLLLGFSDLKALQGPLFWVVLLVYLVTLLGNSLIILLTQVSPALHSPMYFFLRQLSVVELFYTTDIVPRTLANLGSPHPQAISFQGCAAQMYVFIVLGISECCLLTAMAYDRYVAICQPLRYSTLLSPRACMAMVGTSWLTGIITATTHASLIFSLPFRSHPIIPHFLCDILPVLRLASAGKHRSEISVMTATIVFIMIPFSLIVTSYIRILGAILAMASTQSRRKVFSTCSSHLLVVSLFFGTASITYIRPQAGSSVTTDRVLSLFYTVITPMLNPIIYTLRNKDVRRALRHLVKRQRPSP
Summary of the method: as §1

OR10Q1 (Homo sapiens) = molecular target: T18, OR10Q1 (Homo sapiens) (UniProt Q8NGQ4)
T18 sequence (whole entry): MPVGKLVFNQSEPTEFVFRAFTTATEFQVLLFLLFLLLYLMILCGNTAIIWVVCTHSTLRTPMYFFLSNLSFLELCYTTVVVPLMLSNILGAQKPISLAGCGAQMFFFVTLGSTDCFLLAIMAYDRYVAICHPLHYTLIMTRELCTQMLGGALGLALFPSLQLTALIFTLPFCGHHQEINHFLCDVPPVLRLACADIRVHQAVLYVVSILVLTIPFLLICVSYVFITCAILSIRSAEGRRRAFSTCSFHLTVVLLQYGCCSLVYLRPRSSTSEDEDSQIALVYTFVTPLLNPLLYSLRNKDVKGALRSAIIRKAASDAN
Summary of the method: as §1

Measured: odorant receptor agonist call

Cc1cnc(C)c(C)n1
inactive: all assays above
